Measured values published in ChEMBL document CHEMBL3425414, “Synthesis of a New Peptide-Coumarin Conjugate: A Potential Agent against Cryptococcosis” (ACS Med Chem Lett, 2015).
≈ marks a conversion by molar mass, not a printed value. Calls of active or inactive are those of the source. The rule behind the calls is not given here. Peptide text beside a SMILES is read from it. * marks the point of attachment. X1 = CCN(CC)c1ccc2cc(-n3cc(CCC(=O)*)nn3)c(=O)oc2c1; Pent4ynoyl = C#CCCC(=O)*

Legend:
[1] = tested on: Cryptococcus gattii species complex; experiment: Antifungal activity against Cryptococcus gattii ICB 181 after 72 hrs by microdilution method; format: functional, Cryptococcus bacillisporus; conditions: ICB 181, 72 h
Summary of the method: (§1)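 Broth microdilution susceptibility per CLSI M27-A3; MIC reported in […]. Panel includes C. gattii strains (one fluconazole-resistant, L27/01F) and C. neoformans ATCC strains; fluconazole run as reference drug.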

[2] = tested on: Cryptococcus gattii species complex; experiment: Antifungal activity against Cryptococcus gattii L135/03 after 72 hrs by microdilution method; format: functional, Cryptococcus bacillisporus; conditions: L135/03, 72 h; summary of the method: as §1
[3] = tested on: Cryptococcus gattii species complex; experiment: Antifungal activity against Cryptococcus gattii 196L/03 after 72 hrs by microdilution method; format: functional, Cryptococcus bacillisporus; conditions: 196L/03, 72 h; summary of the method: as §1
[4] = tested on: Cryptococcus gattii species complex; experiment: Antifungal activity against Cryptococcus gattii 547/OTT after 72 hrs by microdilution method; format: functional, Cryptococcus bacillisporus; summary of the method: as §1
[5] = tested on: Cryptococcus bacillisporus; experiment: Antifungal activity against Cryptococcus gattii ATCC 32608 after 72 hrs by microdilution method; format: functional; conditions: ATCC 32608, 72 h; summary of the method: as §1
[6] = tested on: Cryptococcus gattii species complex; experiment: Antifungal activity against Cryptococcus gattii 1913ER after 72 hrs by microdilution method; format: functional, Cryptococcus bacillisporus; summary of the method: as §1
[7] = tested on: Cryptococcus gattii species complex; experiment: Antifungal activity against Cryptococcus gattii L27/01 after 72 hrs by microdilution method; format: functional, Cryptococcus bacillisporus; conditions: L27/01, 72 h; summary of the method: as §1
[8] = tested on: Cryptococcus gattii species complex; experiment: Antifungal activity against Cryptococcus gattii L28/02 after 72 hrs by microdilution method; format: functional, Cryptococcus bacillisporus; conditions: L28/02, 72 h; summary of the method: as §1
[9] = tested on: Cryptococcus gattii species complex; experiment: Antifungal activity against Cryptococcus gattii LMM 818 after 72 hrs by microdilution method; format: functional, Cryptococcus bacillisporus; conditions: LMM 818, 72 h; summary of the method: as §1
[10] = tested on: Cryptococcus gattii species complex; experiment: Antifungal activity against Cryptococcus gattii L24/01 after 72 hrs by microdilution method; format: functional, Cryptococcus bacillisporus; conditions: L24/01, 72 h; summary of the method: as §1
[11] = tested on: Cryptococcus gattii species complex; experiment: Antifungal activity against Cryptococcus gattii 23/10993 after 72 hrs by microdilution method; format: functional, Cryptococcus bacillisporus; conditions: 23/10993, 72 h; summary of the method: as §1
[12] = tested on: Cryptococcus gattii species complex; experiment: Antifungal activity against Cryptococcus gattii 29/10893 after 72 hrs by microdilution method; format: functional, Cryptococcus bacillisporus; conditions: 29/10893, 72 h; summary of the method: as §1
[13] = tested on: Cryptococcus gattii species complex; experiment: Antifungal activity against fluconazole-resistant Cryptococcus gattii L27/01F after 72 hrs by microdilution method; format: functional, Cryptococcus bacillisporus
Summary of the method: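 Broth microdilution susceptibility test following the CLSI M27-A3 standard; the MIC is reported in […]. Fluconazole is run in parallel as the reference drug across the C. gattii and C. neoformans strain panel.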

[14] = tested on: Cryptococcus neoformans; experiment: Antifungal activity against Cryptococcus neoformans ATCC 96806 after 72 hrs by microdilution method; format: functional; conditions: ATCC 96806, 72 h; summary of the method: as §1
[15] = tested on: Cryptococcus neoformans; experiment: Antifungal activity against Cryptococcus neoformans ATCC 62066 after 72 hrs by microdilution method; format: functional; conditions: ATCC 62066, 72 h; summary of the method: as §1
[16] = tested on: Cryptococcus neoformans; experiment: Antifungal activity against Cryptococcus neoformans ATCC 24067 after 72 hrs by microdilution method; format: functional; conditions: ATCC 24067, 72 h; summary of the method: as §1
[17] = tested on: Cryptococcus neoformans; experiment: Antifungal activity against Cryptococcus neoformans ATCC 28957 after 72 hrs by microdilution method; format: functional; conditions: ATCC 28957, 72 h; summary of the method: as §1
[18] = tested on: Cryptococcus bacillisporus; experiment: Induction of reactive oxygen species formation in Cryptococcus gattii ATCC 32608 at MIC after 0.5 to 1 hr by dichlorofluorescein diacetate probe-based fluorometric assay relative to control; format: functional, organism-based
Summary of the method: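 Endogenous ROS in C. gattii ATCC 32608 cells treated at the compound's MIC, measured fluorometrically (signal proportional to ROS accumulation); untreated cells and compound alone measured for baseline; group differences tested statistically.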

[19] = tested on: Cryptococcus gattii; experiment: Antifungal activity against Cryptococcus gattii ATCC 24065 after 72 hrs by microdilution method; conditions: ATCC 24065, 72 h
[20] = Induction of reactive oxygen species formation after 0.5 to 1 hr by dichlorofluorescein diacetate probe-based fluorometric assay; format: physicochemical

| Molecule | MIC [1] | MIC [2] | MIC [3] | MIC [4] | MIC [5] | MIC [6] | MIC [7] | MIC [8] | MIC [9] | MIC [10] | MIC [11] | MIC [12] | MIC [13] | MIC [14] | MIC [15] | MIC [16] | MIC [17] | Activity [18] | MIC [19] | Activity [20] |
| --- | --- | --- | --- | --- | --- | --- | --- | --- | --- | --- | --- | --- | --- | --- | --- | --- | --- | --- | --- | --- |
| CCN(CC)c1ccc2cc(-n3cc(CCCO)nn3)c(=O)oc2c1 | > 750 µM | > 750 µM | > 750 µM | > 750 µM | > 750 µM | > 750 µM | > 750 µM | > 750 µM | > 750 µM | > 750 µM | > 750 µM | > 750 µM | > 750 µM | > 750 µM | > 750 µM | > 750 µM | > 750 µM | Active | > 750 µM | – |
| C#CCCC(=O)N[C@@H](CCCNC(=N)N)C(=O)N[C@@H](C)C(=O)N[C@@H](CCCCN)C(=O)N[C@@H](CCCNC(=N)N)C(=O)N[C@@H](CCCNC(=N)N)C(=O)N[C@@H](CCSC)C(=O)N[C@@H](CCC(N)=O)C(=O)N[C@@H](Cc1ccc(O)cc1)C(N)=O (Pent4ynoyl-RAKRRMQY-NH2) | > 220 µM | > 220 µM | > 220 µM | > 220 µM | > 220 µM | > 220 µM | > 220 µM | > 220 µM | > 220 µM | > 220 µM | > 220 µM | > 220 µM | > 220 µM | > 220 µM | > 220 µM | > 220 µM | > 220 µM | – | > 220 µM | – |
| CCN(CC)c1ccc2cc(-n3cc(CCC(=O)N[C@@H](CCCNC(=N)N)C(=O)N[C@@H](C)C(=O)N[C@@H](CCCCN)C(=O)N[C@@H](CCCNC(=N)N)C(=O)N[C@@H](CCCNC(=N)N)C(=O)N[C@@H](CCSC)C(=O)N[C@@H](CCC(N)=O)C(=O)N[C@@H](Cc4ccc(O)cc4)C(N)=O)nn3)c(=O)oc2c1 (X1-RAKRRMQY-NH2) | 90 µM (≈ 130 µg/mL) | 40 µM (≈ 57.8 µg/mL) | 40 µM (≈ 57.8 µg/mL) | 40 µM (≈ 57.8 µg/mL) | 90 µM (≈ 130 µg/mL) | 180 µM (≈ 260 µg/mL) | 40 µM (≈ 57.8 µg/mL) | 90 µM (≈ 130 µg/mL) | 180 µM (≈ 260 µg/mL) | 90 µM (≈ 130 µg/mL) | 180 µM (≈ 260 µg/mL) | 90 µM (≈ 130 µg/mL) | 90 µM (≈ 130 µg/mL) | 90 µM (≈ 130 µg/mL) | 90 µM (≈ 130 µg/mL) | 90 µM (≈ 130 µg/mL) | 90 µM (≈ 130 µg/mL) | Active | 180 µM (≈ 260 µg/mL) | Not Active |
| OC(Cn1cncn1)(Cn1cncn1)c1ccc(F)cc1F [FLUCONAZOLE] | 50 µM (≈ 15.3 µg/mL) | 50 µM (≈ 15.3 µg/mL) | 100 µM (≈ 30.6 µg/mL) | 100 µM (≈ 30.6 µg/mL) | 50 µM (≈ 15.3 µg/mL) | 50 µM (≈ 15.3 µg/mL) | 100 µM (≈ 30.6 µg/mL) | 100 µM (≈ 30.6 µg/mL) | 100 µM (≈ 30.6 µg/mL) | 50 µM (≈ 15.3 µg/mL) | 50 µM (≈ 15.3 µg/mL) | 30 µM (≈ 9.19 µg/mL) | 420 µM (≈ 129 µg/mL) | 150 µM (≈ 45.9 µg/mL) | 30 µM (≈ 9.19 µg/mL) | 20 µM (≈ 6.13 µg/mL) | 3 µM (≈ 0.919 µg/mL) | – | 10 µM (≈ 3.06 µg/mL) | – |
| H-RAKRRMQY-NH2 | > 230 µM | > 230 µM | > 230 µM | > 230 µM | > 230 µM | > 230 µM | > 230 µM | > 230 µM | > 230 µM | > 230 µM | > 230 µM | > 230 µM | > 230 µM | > 230 µM | > 230 µM | > 230 µM | > 230 µM | – | > 230 µM | – |
| CCN(CC)c1ccc2cc(N=[N+]=[N-])c(=O)oc2c1 | > 990 µM | > 990 µM | > 990 µM | > 990 µM | > 990 µM | > 990 µM | > 990 µM | > 990 µM | > 990 µM | > 990 µM | > 990 µM | > 990 µM | > 990 µM | > 990 µM | > 990 µM | > 990 µM | > 990 µM | – | > 990 µM | – |
